Experimental data collected from several papers.
Protocols differ between the studies behind these lines.
Read-out: microbial growth

O=C(O)CN1C(=O)/C(=C/c2c3ccccc3c(-c3ccc(N(c4ccccc4)c4ccccc4)cc3)c3ccccc23)NC1=S — MIC (Micrococcus luteus; broth dilution; ATCC10240): > 1000 µg/mL
CN(C)[C@@H]1C(O)=C(C(N)=O)C(=O)[C@@]2(O)C(O)=C3C(=O)c4c(O)cccc4[C@@](C)(O)[C@H]3C[C@@H]12 — MIC (Staphylococcus aureus; NCTC8325): 0.5 µM
C/C=C(\C)c1cc(OC(=O)c2c(O)c(C)c(O)c(Cl)c2/C(C)=C/C)c(C)c(O)c1C(=O)O — MIC (Micrococcus luteus; broth dilution; ML01): 32 µg/mL
O=C(N[C@H](CO)[C@H](O)c1ccc([N+](=O)[O-])cc1)C(Cl)Cl — MIC (Micrococcus flavus; broth dilution): 7 µg/mL
CNC(=O)c1cc(Oc2ccc(NC(=O)Nc3c(C)cccc3Cl)cc2)ccn1 — MIC (Staphylococcus aureus; NCTC8325): > 100 µM
CC1=NN(CNc2ccc(C(=O)O)cc2)C(=O)C1=NNn1c(-c2ccccc2)nc2ccccc2c1=O — MIC (Micrococcus luteus; broth dilution; 24 h): 50.5 µM
C#CCCCCC(=O)NC(C)C — MIC (Staphylococcus aureus; NCTC8325): > 100 µM
CC1=NN(CNc2ccccc2[N+](=O)[O-])C(=O)C1=NNn1c(-c2ccccc2)nc2ccccc2c1=O — MIC (Micrococcus luteus; broth dilution; 24 h): 50.4 µM
O=C(O)CN1C(=O)/C(=C/c2c3ccccc3c(-c3ccc(N(c4ccccc4)c4ccccc4)cc3)c3ccccc23)SC1=S — MIC (Micrococcus luteus; broth dilution; ATCC10240): 125 µg/mL
CC1=NN(CNc2ccc(Cl)cc2)C(=O)C1=NNn1c(-c2ccccc2)nc2ccccc2c1=O — MIC (Micrococcus luteus; broth dilution; 24 h): 103 µM
O=C1NC(=S)N/C1=C\c1c2ccccc2c(-c2ccc(N(c3ccccc3)c3ccccc3)cc2)c2ccccc12 — MIC (Micrococcus luteus; broth dilution; ATCC10240): > 1000 µg/mL
O=c1[nH]c(NCc2ccc(Cl)c(Cl)c2)nc2ncn(CCCCCN3CCOCC3)c12 — MIC (Lactobacillus acidophilus; agar dilution; 48 h): 2 µg/mL
O=C(O)c1cn(C2CC2)c2cc(N3CCNCC3)c(F)cc2c1=O — MIC (Micrococcus luteus; broth dilution; ATCC10240): 0.98 µg/mL
CNC(=O)c1cc(Sc2ccc(NC(=O)Nc3ccc(Cl)c(C(F)(F)F)c3)cc2)ccn1 — MIC (Staphylococcus aureus; NCTC8325; 24 h): 1 µM
CCc1cc(Nc2cc(=O)n(CCCCO)c(=O)[nH]2)ccc1C — MIC (Lactobacillus acidophilus; agar dilution; 48 h): 32 µg/mL
CNC(=O)c1ccc2c(c1)NC(=O)/C2=C(\Nc1cccc(CN(C)C)c1)c1ccccc1 — MIC (Staphylococcus aureus; NCTC8325): > 30 µM
O=C1NC(=S)N/C1=C\c1ccc(-c2ccc(N(c3ccccc3)c3ccccc3)cc2)cc1 — MIC (Micrococcus luteus; broth dilution; ATCC10240): 62.5 µg/mL
